Common to all, as to type: functional, cell-based
For test [1], the system named is A549. Briefly: Anticancer activity against human A549 cells assessed as growth inhibition after 48 hrs by MTT assay. To be noted: A549, 48 h. Put shortly: (§1)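 Standard MTT assay on cells incubated with compound for 48 h, with 5-fluorouracil as the positive control. Results are reported as IC50.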
On the technique in general: Tetrazolium dyes change colour on reduction, which living cells bring about.

Test [2] relates to MCF7. Briefly: Anticancer activity against human MCF7 cells assessed as growth inhibition after 48 hrs by MTT assay. To be noted: MCF7, 48 h. A digest of the protocol: as §1
Test [3] is described as follows: Anticancer activity against human HCT116 cells assessed as growth inhibition after 48 hrs by MTT assay. To be noted: HCT-116, 48 h. A digest of the protocol: as §1
The test system of test [4] is HeLa. Briefly: Anticancer activity against human HeLa cells assessed as growth inhibition after 48 hrs by MTT assay. Put shortly:
as §1

Test [5] can be described thus: Anticancer activity against mouse LL/2 cells assessed as growth inhibition after 48 hrs by MTT assay. The settings on record: Lewis lung carcinoma. A digest of the protocol:
as §1

Converted amounts (≈) assume the structure as drawn. A value given as a limit tells only on which side of the number the result lay.

Usually IC50 stands for the concentration at which inhibition is half-maximal. `CC(C)NC(=O)c1cccc2c1NC(=O)C(C(C)(C)C(=O)NCc1ccccc1)C(=O)N2` (centres undefined): the IC50 in test [1] is greater than 100 mg/L.
For `CC(C)(C)NC(=O)c1cccc2c1NC(=O)C(C(C)(C)C(=O)NCc1ccccc1)C(=O)N2` (centres undefined), the concentration for half-maximal inhibition (IC50) in test [1] is greater than 100 mg/L.
As for `CC(C)(C(=O)NCc1ccccc1)C1C(=O)Nc2cccc(C(=O)NC3CC3)c2NC1=O` (centres undefined), in test [1], the IC50 was greater than 100 mg/L.
Take `CC(C)(C(=O)NCc1ccccc1)C1C(=O)Nc2cccc(C(=O)NCc3ccccc3)c2NC1=O` (centres undefined): the IC50 is 45.3 mg/L (≈ 93.5 µM) in test [1]; 91.2 mg/L (≈ 188 µM) in test [2]; 85 mg/L (≈ 175 µM) in test [3]; 42 mg/L (≈ 86.7 µM) in test [4]; 48.5 mg/L (≈ 100 µM) in test [5].
As to `CC(C)(C(=O)NCc1ccccc1)C1C(=O)Nc2cccc(C(=O)NCc3cccc(C(F)(F)F)c3)c2NC1=O` (centres undefined), the IC50 in test [1] is 80.5 mg/L (≈ 146 µM); in test [2], 36.1 mg/L (≈ 65.3 µM); in test [3] it was 46.1 mg/L (≈ 83.4 µM); in test [4], 8.1 mg/L (≈ 14.7 µM); in test [5], 30.5 mg/L (≈ 55.2 µM).
Taken in the same sequence, the figures for `Cc1ccc(CNC(=O)c2cccc3c2NC(=O)C(C(C)(C)C(=O)NCc2ccccc2)C(=O)N3)cc1Cl` (centres undefined) were 59.4 mg/L (≈ 111 µM), 87 mg/L (≈ 163 µM), greater than 100 mg/L, 16.7 mg/L (≈ 31.3 µM) and 58.3 mg/L (≈ 109 µM).
For `CC(C)(C(=O)NCc1ccccc1)C1C(=O)Nc2cccc(C(=O)NCc3ccc(F)c(Cl)c3)c2NC1=O` (centres undefined), the IC50 is 68.1 mg/L (≈ 127 µM) in test [1]; 68.2 mg/L (≈ 127 µM) in test [2]; 49.9 mg/L (≈ 92.9 µM) in test [3]; 21.1 mg/L (≈ 39.3 µM) in test [4]; 66.8 mg/L (≈ 124 µM) in test [5].
For `Cc1ccc(CNC(=O)c2cccc3c2NC(=O)C(C(C)(C)C(=O)NCc2ccccc2)C(=O)N3)cc1` (centres undefined), in test [1], the IC50 is greater than 100 mg/L.
Turning to `CC(C)(C(=O)NCc1ccccc1)C1C(=O)Nc2cccc(C(=O)NCc3cc(F)ccc3F)c2NC1=O` (centres undefined), the half-inhibitory concentration (IC50) stood at 43.1 mg/L (≈ 82.8 µM) in test [1]; 74.8 mg/L (≈ 144 µM) in test [2]; 80.1 mg/L (≈ 154 µM) in test [3]; 25.1 mg/L (≈ 48.2 µM) in test [4]; 40.2 mg/L (≈ 77.2 µM) in test [5].
As to `CC(C)(C(=O)NCc1ccccc1)C1C(=O)Nc2cccc(C(=O)NCc3c(F)ccc(F)c3F)c2NC1=O` (centres undefined), in test [1], the half-maximal inhibitory concentration (IC50) is 97.7 mg/L (≈ 181 µM).
Consider `CC(C)(C(=O)NCc1ccccc1)C1C(=O)Nc2cccc(C(=O)NCc3ccccn3)c2NC1=O` (centres undefined), for which the IC50 in test [1] is greater than 100 mg/L.
As for `CC(C)(C(=O)NCc1ccccc1)C1C(=O)Nc2cccc(C(=O)Nc3ccccc3)c2NC1=O` (centres undefined), the IC50 is 85.3 mg/L (≈ 181 µM) in test [1]; 21.3 mg/L (≈ 45.3 µM) in test [2]; 26.6 mg/L (≈ 56.5 µM) in test [3]; 41.9 mg/L (≈ 89 µM) in test [4]; 29.3 mg/L (≈ 62.3 µM) in test [5].
For `CC(C)(C(=O)NCc1ccccc1)C1C(=O)Nc2cccc(C(=O)Nc3cccc(C(F)(F)F)c3)c2NC1=O` (centres undefined), the IC50 is 27.8 mg/L (≈ 51.6 µM) in test [1]; 10 mg/L (≈ 18.6 µM) in test [2]; 20.5 mg/L (≈ 38.1 µM) in test [3]; 42 mg/L (≈ 78 µM) in test [4]; 17.6 mg/L (≈ 32.7 µM) in test [5].
Regarding `CC(C)(C(=O)NCc1ccccc1)C1C(=O)Nc2cccc(C(=O)Nc3cccc(Cl)c3)c2NC1=O` (centres undefined), the IC50 amounted to 56.2 mg/L (≈ 111 µM) in test [1]; 11.2 mg/L (≈ 22.2 µM) in test [2]; 17.3 mg/L (≈ 34.3 µM) in test [3]; 24 mg/L (≈ 47.5 µM) in test [4]; 17.1 mg/L (≈ 33.9 µM) in test [5].
For `CC(C)(C(=O)NCc1ccccc1)C1C(=O)Nc2cccc(C(=O)Nc3ccccc3F)c2NC1=O` (centres undefined), the concentration for half-maximal inhibition (IC50) in test [1] is 96.1 mg/L (≈ 197 µM).
The same measure, in the same setting: to `CC(C)(C(=O)NCc1ccccc1)C1C(=O)Nc2cccc(C(=O)Nc3ccc(C(F)(F)F)cc3)c2NC1=O` (centres undefined) belongs greater than 100 mg/L.
As for `CC(C)(C(=O)NCc1ccccc1)C1C(=O)Nc2cccc(C(=O)Nc3cccc(F)c3F)c2NC1=O` (centres undefined), the IC50 in test [1] is 80.4 mg/L (≈ 159 µM); in test [2] it was 21 mg/L (≈ 41.5 µM); in test [3] it was 25 mg/L (≈ 49.4 µM); in test [4] it was 37.8 mg/L (≈ 74.6 µM); in test [5] it was 32.9 mg/L (≈ 65 µM).
Consider `CC(C)(C(=O)NCc1ccccc1)C1C(=O)Nc2cccc(C(=O)Nc3ccc(F)cc3F)c2NC1=O` (centres undefined), for which the IC50 in test [1] is greater than 100 mg/L.
On to `CC(C)(C(=O)NCc1ccccc1)C1C(=O)Nc2cccc(C(=O)Nc3cc(Cl)ccc3F)c2NC1=O` (centres undefined), for which the IC50 in test [1] turned out to be 63.3 mg/L (≈ 121 µM); in test [2] it was 20.4 mg/L (≈ 39 µM); in test [3], 21.3 mg/L (≈ 40.7 µM); in test [4], 35.4 mg/L (≈ 67.7 µM); in test [5] it was 19.3 mg/L (≈ 36.9 µM).
As for `CC(C)(C(=O)NCc1ccccc1)C1C(=O)Nc2cccc(C(=O)Nc3ccc(F)c(F)c3F)c2NC1=O` (centres undefined), the IC50 in test [1] was greater than 100 mg/L.
For `O=c1[nH]cc(F)c(=O)[nH]1` [FLUOROURACIL], the IC50 in test [2] was determined as 12.1 mg/L (≈ 93 µM); in test [3], 4.8 mg/L (≈ 36.9 µM); in test [4], 5.7 mg/L (≈ 43.8 µM); in test [5], 2.9 mg/L (≈ 22.3 µM).

The values above are taken from ChEMBL document CHEMBL3352795, “Discovery of novel 1,5-benzodiazepine-2,4-dione derivatives as potential anticancer agents” (Bioorg Med Chem Lett, 2014).
